The source made the active and inactive calls. The calls are words filed in the database; no cut-off is given here.
Key:
[1] = test system: HCT-15; test: Growth inhibition of human HCT15 cells assessed as cell growth at 10 uM after 48 hrs by MTT assay; values are per cent of control; conditions: HCT-15, 48 h
[2] = test system: HT-29; test: Growth inhibition of human HT-29 cells assessed as cell growth at 10 uM after 48 hrs by MTT assay; values are per cent of control; conditions: HT-29, 48 h
[3] = test system: SF-539; test: Growth inhibition of human SF539 cells assessed as cell growth at 10 uM after 48 hrs by MTT assay; values are per cent of control; conditions: SF-539, 48 h
[4] = test system: SK-OV-3; test: Growth inhibition of human SKOV3 cells assessed as cell growth at 10 uM after 48 hrs by MTT assay; values are per cent of control; conditions: SK-OV-3, 48 h
[5] = test system: OVCAR-3; test: Growth inhibition of human OVCAR3 cells assessed as cell growth at 10 uM after 48 hrs by MTT assay; values are per cent of control; conditions: OVCAR-3, 48 h
[6] = test system: SK-MEL-28; test: Increase in superoxide level in human SK-MEL-28 cells at 100 uM maintained in Locke's solution after 24 hrs by DHE-based fluorescence assay in absence of GF and glucose; format: functional, cell-based
Summary of the method: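 SK-MEL-28 cells held 24 h in Locke's balanced saline without glucose or serum, with or without 100 µM compound; antimycin was the positive control. Cells were PBS-washed and labelled at 37 °C with DHE (10 µmol/L, 1% DMSO) in Locke's containing 5 mmol/L pyruvate for 40 min. They were then iced, trypsinized and read by FACS as MFI of 10,000 cells, autofluorescence-corrected; 3–4 separate experiments.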

[7] = test system: HCC 2998; test: Growth inhibition of human HCC2998 cells assessed as cell growth at 10 uM after 48 hrs by MTT assay; values are per cent of control; conditions: HCC 2998, 48 h
[8] = test system: HOP-92; test: Growth of human HOP92 cells assessed as cell growth at 10 uM after 48 hrs by MTT assay; conditions: HOP-92, 48 h
[9] = test system: MDA-MB-435; test: Growth inhibition of human MDA-MB-435 cells assessed as cell growth at 10 uM after 48 hrs by MTT assay; values are per cent of control; conditions: MDA-MB-435, 48 h
[10] = test system: MCF7; test: Growth inhibition of human MCF7 cells assessed as cell growth at 10 uM after 48 hrs by MTT assay; values are per cent of control; conditions: MCF7, 48 h
[11] = test system: NCI-H226; test: Growth of human NCI-H226 cells assessed as cell growth at 10 uM after 48 hrs by MTT assay; conditions: NCI-H226, 48 h
[12] = test system: A549; test: Growth of human A549/ATCC cells assessed as cell growth at 10 uM after 48 hrs by MTT assay; conditions: A549, 48 h
[13] = test system: SK-MEL-28; test: Increase in superoxide level in human SK-MEL-28 cells maintained in medium containing GF and glucose at 100 uM after 24 hrs by DHE-based fluorescence ssay; format: functional, cell-based
Summary of the method: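 Cells (SK-MEL-28) were kept 24 h in growth medium (DMEM + 10% serum) with or without 100 µM compound; antimycin was the positive control. They were labelled at 37 °C with DHE (10 µmol/L, 1% DMSO) in Locke's containing 5 mmol/L pyruvate for 40 min, stopped on ice and trypsinized. Flow-cytometric MFI of 10,000 cells, corrected for unlabelled autofluorescence; 3–4 separate experiments.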

[14] = test system: OVCAR-4; test: Growth of human OVCAR4 cells assessed as cell growth at 10 uM after 48 hrs by MTT assay; conditions: OVCAR-4, 48 h
[15] = test system: MOLT-4; test: Growth inhibition of human MOLT4 cells assessed as cell growth at 10 uM after 48 hrs by MTT assay; values are per cent of control; conditions: MOLT-4, 48 h
[16] = test system: K562; test: Growth inhibition of human K562 cells assessed as cell growth at 10 uM after 48 hrs by MTT assay; values are per cent of control; conditions: K562, 48 h
[17] = test system: HOP-62; test: Growth inhibition of human HOP62 cells assessed as cell growth at 10 uM after 48 hrs by MTT assay; values are per cent of control; conditions: HOP-62, 48 h
[18] = test system: SNB-75; test: Growth of human SNB75 cells assessed as cell growth at 10 uM after 48 hrs by MTT assay; conditions: SNB-75, 48 h
[19] = test system: HCT-116; test: Growth inhibition of human HCT116 cells assessed as cell growth at 10 uM after 48 hrs by MTT assay; values are per cent of control; conditions: HCT-116, 48 h
[20] = test system: Malme-3M; test: Growth inhibition of human MALME-3M cells assessed as cell growth at 10 uM after 48 hrs by MTT assay; values are per cent of control
[21] = test system: OVCAR-5; test: Growth inhibition of human OVCAR5 cells assessed as cell growth at 10 uM after 48 hrs by MTT assay; values are per cent of control; conditions: OVCAR-5, 48 h
[22] = test system: SR; test: Growth inhibition of human SR cells assessed as cell growth at 10 uM after 48 hrs by MTT assay; values are per cent of control
[23] = test system: SK-MEL-2; test: Growth inhibition of human SK-MEL-2 cells assessed as cell growth at 10 uM after 48 hrs by MTT assay; values are per cent of control; conditions: SK-MEL-2, 48 h
[24] = test system: EKVX; test: Growth inhibition of human EKVX cells assessed as cell growth at 10 uM after 48 hrs by MTT assay; values are per cent of control
[25] = test system: NCI-H322M; test: Growth of human NCI-H322M cells assessed as cell growth at 10 uM after 48 hrs by MTT assay

**Q.** How did the growth, % of control at 10 µM [1] turn out when `c1cncc(-c2cnn[nH]2)c1` was run?
**A.** Its growth, % of control at 10 µM is 69.2%.

**Q.** What about the growth, % of control at 10 µM [2] of the same compound?
**A.** Its growth, % of control at 10 µM is 39.9%.

**Q.** And the growth, % of control at 10 µM [3]?
**A.** Its growth, % of control at 10 µM is 106%.

**Q.** And the growth, % of control at 10 µM [4]?
**A.** Its growth, % of control at 10 µM is 48%.

**Q.** And the growth, % of control at 10 µM [5]?
**A.** Its growth, % of control at 10 µM is 89.5%.

**Q.** And the Activity [6]?
**A.** The Activity was “Active”.

**Q.** What about the growth, % of control at 10 µM [7] of the same compound?
**A.** The growth, % of control at 10 µM was 77.3%.

**Q.** And the growth, % of control at 10 µM [8]?
**A.** The growth, % of control at 10 µM was 80.8%.

**Q.** And the growth, % of control at 10 µM [9]?
**A.** The growth, % of control at 10 µM was 56%.

**Q.** What about the growth, % of control at 10 µM [10] of the same compound?
**A.** Its growth, % of control at 10 µM is 117%.

**Q.** What about the growth, % of control at 10 µM [11] of the same compound?
**A.** Its growth, % of control at 10 µM is 80.6%.

**Q.** What about the growth, % of control at 10 µM [12] of the same compound?
**A.** The growth, % of control at 10 µM was 101%.

**Q.** What about the Activity [13] of the same compound?
**A.** The Activity was “Active”.

**Q.** What about the growth, % of control at 10 µM [14] of the same compound?
**A.** The growth, % of control at 10 µM was 47.4%.

**Q.** What about the growth, % of control at 10 µM [15] of the same compound?
**A.** The growth, % of control at 10 µM was 101%.

**Q.** What about the growth, % of control at 10 µM [16] of the same compound?
**A.** The growth, % of control at 10 µM was 75.2%.

**Q.** And the growth, % of control at 10 µM [17]?
**A.** The growth, % of control at 10 µM was 90.9%.

**Q.** What about the growth, % of control at 10 µM [18] of the same compound?
**A.** Its growth, % of control at 10 µM is 93%.

**Q.** And the growth, % of control at 10 µM [19]?
**A.** Its growth, % of control at 10 µM is 82.4%.

**Q.** And the growth, % of control at 10 µM [20]?
**A.** The growth, % of control at 10 µM was 99%.

**Q.** What about the growth, % of control at 10 µM [21] of the same compound?
**A.** Its growth, % of control at 10 µM is 100%.

**Q.** And the growth, % of control at 10 µM [22]?
**A.** Its growth, % of control at 10 µM is 97.3%.

**Q.** What about the growth, % of control at 10 µM [23] of the same compound?
**A.** The growth, % of control at 10 µM was 109%.

**Q.** And the growth, % of control at 10 µM [24]?
**A.** Its growth, % of control at 10 µM is 76.4%.

**Q.** And the growth, % of control at 10 µM [25]?
**A.** The growth, % of control at 10 µM was 104%.

Source: ChEMBL document CHEMBL2062496, “Identification of a sirtuin 3 inhibitor that displays selectivity over sirtuin 1 and 2” (Eur J Med Chem, 2012)
